Measured values reported in ChEMBL document CHEMBL1156185, “A class of 3S-2-aminoacyltetrahydro-beta-carboline-3-carboxylic acids: their facile synthesis, inhibition for platelet activation, and high in vivo anti-thrombotic potency” (J Med Chem, 2010).
Counter-ions that a name gives are not always drawn.

How the values were obtained:
[1] = Antiplatelet aggregation activity against arachidonic acid-induced pig platelet aggregation after 5 mins by aggregometer; format: functional, cell-based; conditions: Sus scrofa
Outline: (§1)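 Pig blood from six pigs was spun at 1000 rpm for 10 min to give PRP, then at 1500g for 10 min to give PPP. PRP was adjusted to 2 × 10⁸ platelets/mL with autologous PPP. Test agent or NS was added at final 100 µM–1 nM. Agonists were at final concentrations of ADP 10 µM, AA 350 µM, PAF 0.1 µM and thrombin 0.1 U/mL. Light-transmission peak was read at 37 °C over 5 min, in sextuplicate. IC50 was taken from the concentration–inhibition curve.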

Platelet [2] = assay: Ratio of IC50 for thrombin-induced pig platelet aggregation to IC50 for ADP-induced pig platelet aggregation; format: functional, Sus scrofa
Outline: (§2)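 Fold ratios of IC50 values. Each IC50 came from pig PRP (2 × 10⁸ platelets/mL) light-transmission aggregometry at 37 °C for 5 min, in sextuplicate, with final ADP 10 µM, AA 350 µM, PAF 0.1 µM or thrombin 0.1 U/mL.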

Platelet [3] = assay: Ratio of TCCA IC50 to compound IC50 for ADP-induced pig platelet aggregation; format: functional, Sus scrofa; outline: as §2
Platelet [4] = assay: Ratio of IC50 for platelet-activating factor-induced pig platelet aggregation to IC50 for ADP-induced pig platelet aggregation; format: functional, Sus scrofa; outline: as §2
[5] = Antiplatelet aggregation activity against ADP-induced pig platelet aggregation after 5 mins by aggregometer; format: functional, cell-based; conditions: Sus scrofa; outline: as §1
Rattus norvegicus [6] = assay: Antithrombotic activity in Wistar rat arterioveinos cannula model assessed as reduction of thrombus weight at 100 nmol/kg, iv; format: functional
Outline: (§3)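 Male Wistar rats, 250–300 g. Agents were dissolved in NS and kept on ice. Heparin sodium was injected into a thread-containing polyethylene cannula, then NS or agent was injected intravenously. The cannula joined the right carotid artery to the left jugular vein, and blood flowed through it for 15 min. Wet thrombus weight on the thread was recorded as mean ± SD, n = 12.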

Platelet [7] = assay: Ratio of IC50 for arachidonic acid-induced pig platelet aggregation to IC50 for ADP-induced pig platelet aggregation; format: functional, Sus scrofa; outline: as §2
[8] = Antiplatelet aggregation activity against platelet-activating factor-induced pig platelet aggregation after 5 mins by aggregometer; format: functional, cell-based; conditions: Sus scrofa; outline: as §1
[9] = Antiplatelet aggregation activity against thrombin-induced pig platelet aggregation after 5 mins by aggregometer; format: functional, cell-based; conditions: Sus scrofa; outline: as §1
Rattus norvegicus [10] = assay: Antithrombotic activity in Wistar rat arterioveinos cannula model assessed as reduction of thrombus weight at 1 umol/kg, iv; format: functional; outline: as §3
Rattus norvegicus [11] = assay: Antithrombotic activity in Wistar rat arterioveinos cannula model assessed as reduction of thrombus weight at 167 umol/kg, po; format: functional
Outline: (§4)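 Male Wistar rats received agent in NS, or NS alone, orally. Blood then passed from the right carotid artery to the left jugular vein through a thread-containing polyethylene cannula for 15 min. Wet thrombus weight was reported as mean ± SD, n = 12.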

Rattus norvegicus [12] = assay: Antithrombotic activity in Wistar rat arterioveinos cannula model assessed as reduction of thrombus weight at 167 umol/kg, iv; format: functional; outline: as §3
[13] = Antiplatelet aggregation activity against collagen-induced platelet; format: functional, cell-based
Rattus norvegicus [14] = assay: Antithrombotic activity in Wistar rat arterioveinos cannula model assessed as reduction of thrombus weight at 1 nmol/kg, iv; format: functional; outline: as §3
Rattus norvegicus [15] = assay: Antithrombotic activity in Wistar rat arterioveinos cannula model assessed as reduction of thrombus weight at 100 nmol/kg, po; format: functional; outline: as §4
Rattus norvegicus [16] = assay: Antithrombotic activity in Wistar rat arterioveinos cannula model assessed as reduction of thrombus weight at 10 nmol/kg, iv; format: functional; outline: as §3
Rattus norvegicus [17] = assay: Antithrombotic activity in Wistar rat arterioveinos cannula model assessed as reduction of thrombus weight at 5 umol/kg, iv; format: functional; outline: as §3

Row | SMILES | IC50 [1] [nM] | Ratio IC50 (Platelet [2]) | Ratio IC50 (Platelet [3]) | Ratio IC50 (Platelet [4]) | IC50 [5] [nM] | Thrombus weight (Rattus norvegicus [6]) [mg] | Ratio IC50 (Platelet [7]) | IC50 [8] [nM] | IC50 [9] [nM] | Activity (Rattus norvegicus [10]) [mg] | Activity (Rattus norvegicus [11]) [mg] | Activity (Rattus norvegicus [12]) [mg] | IC50 [13] [µM] | Activity (Rattus norvegicus [14]) [mg] | Activity (Rattus norvegicus [15]) [mg] | Activity (Rattus norvegicus [16]) [mg] | Activity (Rattus norvegicus [17]) [mg]
1 | N[C@@H](Cc1ccccc1)C(=O)N1Cc2[nH]c3ccccc3c2C[C@H]1C(=O)O | 28.6 | 3.1 | 72 | 1.9 | 9.8 | 17.25 | 2.9 | 19 | 30.2 | – | – | – | – | – | – | – | –
2 | CC(C)C[C@H](N)C(=O)N1Cc2[nH]c3ccccc3c2C[C@H]1C(=O)O | 26.8 | 3.9 | 81 | 1.9 | 8.7 | 25.26 | 3.1 | 16.9 | 34.1 | 10.55 | – | – | – | – | – | – | –
3 | N[C@@H](CS)C(=O)N1Cc2[nH]c3ccccc3c2C[C@H]1C(=O)O | 24.4 | 3.9 | 99 | 2.1 | 7.1 | 15.25 | 3.4 | 14.7 | 27.6 | – | – | – | – | – | – | – | –
4 | CC(=O)Oc1ccccc1C(=O)O [ASPIRIN] | – | – | – | – | – | – | – | – | – | – | 17.9 | 15.21 | – | – | – | – | –
5 | Cc1nccc2c1[nH]c1ccccc12 [HARMAN] | – | – | – | – | – | – | – | – | – | – | – | – | > 130 | – | – | – | –
6 | Cc1nccc2c1[nH]c1cc(O)ccc12 [HARMOL HYDROCHLORIDE] | – | – | – | – | – | – | – | – | – | – | – | – | > 130 | – | – | – | –
7 | COc1ccc2c3c([nH]c2c1)C(C)=NCC3 [HARMALINE] | – | – | – | – | – | – | – | – | – | – | – | – | > 130 | – | – | – | –
8 | N[C@@H](CO)C(=O)N1Cc2[nH]c3ccccc3c2C[C@H]1C(=O)O | 26.2 | 3.6 | 81 | 1.9 | 8.66 | 16.25 | 3 | 16.1 | 30.8 | – | – | – | – | – | – | – | –
9 | NC(=O)CC[C@H](N)C(=O)N1Cc2[nH]c3ccccc3c2C[C@H]1C(=O)O | 28.2 | 3.9 | 91 | 2.2 | 7.7 | 17.3 | 3.7 | 17.2 | 30.1 | – | – | – | – | – | – | – | –
10 | CC[C@H](C)[C@H](N)C(=O)N1Cc2[nH]c3ccccc3c2C[C@H]1C(=O)O | 23.9 | 4.1 | 107 | 1.9 | 6.56 | 13.74 | 3.6 | 12.6 | 27 | – | – | – | – | 25.43 | 13.88 | 18.12 | –
11 | N[C@@H](Cc1c[nH]c2ccccc12)C(=O)N1Cc2[nH]c3ccccc3c2C[C@H]1C(=O)O | 27.9 | 2.8 | 67 | 1.6 | 10.4 | 18.43 | 2.7 | 16.8 | 29.6 | – | – | – | – | – | – | – | –
12 | NC(=O)C[C@H](N)C(=O)N1Cc2[nH]c3ccccc3c2C[C@H]1C(=O)O | 28.9 | 3.3 | 76 | 1.8 | 9.19 | 16.34 | 3.2 | 16.2 | 30 | – | – | – | – | – | – | – | –
13 | CC1=NCCc2c1[nH]c1cc(O)ccc21 [HARMALOL] | – | – | – | – | – | – | – | – | – | – | – | – | > 130 | – | – | – | –
14 | CC(C)[C@H](N)C(=O)N1Cc2[nH]c3ccccc3c2C[C@H]1C(=O)O | 27.3 | 4.2 | 90 | 2.3 | 7.8 | 18.56 | 3.5 | 17.7 | 32.5 | – | – | – | – | – | – | – | –
15 | N[C@@H](Cc1ccc(O)cc1)C(=O)N1Cc2[nH]c3ccccc3c2C[C@H]1C(=O)O | 25.2 | 3.7 | 90 | 1.9 | 7.76 | 15.49 | 3.2 | 15.1 | 28.4 | – | – | – | – | – | – | – | –
16 | NCC(=O)N1Cc2[nH]c3ccccc3c2C[C@H]1C(=O)O | 26.5 | 3.7 | 82 | 2 | 8.56 | 19.29 | 3.1 | 16.8 | 31.9 | – | – | – | – | – | – | – | –
17 | COc1ccc2c(c1)[nH]c1c(C)nccc12 [HARMINE] | – | – | – | – | – | – | – | – | – | – | – | – | > 130 | – | – | – | –
18 | c1ccc2c(c1)[nH]c1cnccc12 [NORHARMANE] | – | – | – | – | – | – | – | – | – | – | – | – | > 130 | – | – | – | –
19 | C[C@@H](O)[C@H](N)C(=O)N1Cc2[nH]c3ccccc3c2C[C@H]1C(=O)O | 24.6 | 3.6 | 90 | 1.9 | 7.81 | 15.72 | 3.1 | 14.8 | 27.8 | – | – | – | – | – | – | – | –
20 | N[C@@H](CC(=O)O)C(=O)N1Cc2[nH]c3ccccc3c2C[C@H]1C(=O)O | 24 | 4 | 106 | 2 | 6.62 | 14.4 | 3.6 | 13.1 | 26.6 | – | – | – | – | – | – | – | –
21 | NCCCC[C@H](N)C(=O)N1Cc2[nH]c3ccccc3c2C[C@H]1C(=O)O | 30.1 | 3 | 63 | 1.5 | 11.1 | 16.54 | 2.7 | 17 | 33.4 | – | – | – | – | – | – | – | –
22 | N[C@@H](CCC(=O)O)C(=O)N1Cc2[nH]c3ccccc3c2C[C@H]1C(=O)O | 29.6 | 3 | 68 | 1.4 | 10.2 | 16.6 | 2.9 | 14.8 | 30.9 | – | – | – | – | – | – | – | –
23 | N[C@@H](Cc1cnc[nH]1)C(=O)N1Cc2[nH]c3ccccc3c2C[C@H]1C(=O)O | 24.9 | 4 | 96 | 2.1 | 7.31 | 15.89 | 3.4 | 15.5 | 29 | – | – | – | – | – | – | – | –
24 | CSCC[C@H](N)C(=O)N1Cc2[nH]c3ccccc3c2C[C@H]1C(=O)O | 23.5 | 3.9 | 108 | 1.9 | 6.5 | 13 | 3.6 | 12.4 | 25.3 | – | – | – | – | 22.59 | 13.49 | 17.67 | –
25 | O=C(O)[C@@H]1Cc2c([nH]c3ccccc23)CN1 [CYCLOMETHYLTRYPTOPHAN] | 866 | – | – | – | 701 | – | – | 752 | 982 | – | – | – | – | – | – | – | 18.79
26 | N=C(N)NCCC[C@H](N)C(=O)N1Cc2[nH]c3ccccc3c2C[C@H]1C(=O)O | 27.5 | 3.1 | 74 | 1.9 | 9.47 | 16.68 | 2.9 | 18.2 | 29.7 | – | – | – | – | – | – | – | –
27 | C[C@H](N)C(=O)N1Cc2[nH]c3ccccc3c2C[C@H]1C(=O)O | 24.6 | 4.1 | 104 | 2 | 6.71 | 14.61 | 3.7 | 13.6 | 27.4 | – | – | – | – | – | – | – | –
